Experimental data reported in ChEMBL document CHEMBL3120099, “Novel S1P(1) receptor agonists--part 2: from bicyclo[3.1.0]hexane-fused thiophenes to isobutyl substituted thiophenes” (J Med Chem, 2014).
Calls of active or inactive are those of the source. The calls are words filed in the database; no cut-off is given here.

Legend:
[1] = molecular target: Sphingosine 1-phosphate receptor 1 (Homo sapiens, UniProt P21453); test: Agonist activity at human recombinant S1P1 receptor expressed in CHO cells assessed as membrane-bound 35S-GTPgammaS incubated 30 mins prior to substrate addition measured after 1 hr by topcount scintillation counting analysis; assay type: functional, cell-based
Rattus norvegicus [2] = test: Lymphopenic activity in Wistar rat assessed as reduction in blood lymphocyte count at 10 mg/kg, po after 72 hrs; assay type: functional; parameters: scale not given: the % may be the effect or the level left
Outline: (§1)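 Normotensive male Wistar rats given 1–10 mg/kg by gavage in 5% DMSO/7.5% succinylated gelatin. Blood taken before and 3, 6 and 24 h after dosing, with later times for some compounds. Lymphocytes counted by hematology analyzer. % LC change calculated per animal relative to the predose value (=100%). Mean ± SEM.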

Rattus norvegicus [3] = test: Lymphopenic activity in Wistar rat assessed as reduction in blood lymphocyte count at 10 mg/kg, po after 6 hrs; assay type: functional; parameters: scale not given: the % may be the effect or the level left; outline: as §1
[4] = Plasma concentration in Wistar rat at 10 mg/kg, po after 3 hrs; assay type: ADME, organism-based; parameters: dose 10 mg/kg, route oral
Rattus norvegicus [5] = test: Lymphopenic activity in po dosed Wistar rat assessed as reduction in blood lymphocyte count; assay type: functional, organism-based; outline: as §1
Rattus norvegicus [6] = test: Lymphopenic activity in Wistar rat assessed as reduction in blood lymphocyte count at 10 mg/kg, po after 24 hrs; assay type: functional; outline: as §1
[7] = Plasma concentration in Wistar rat at 10 mg/kg, po after 6 hrs; assay type: ADME, organism-based; parameters: dose 10 mg/kg, route oral
Rattus norvegicus [8] = test: Lymphopenic activity in Wistar rat assessed as reduction in blood lymphocyte count at 10 mg/kg, po after 3 hrs; assay type: functional; parameters: scale not given: the % may be the effect or the level left; outline: as §1
[9] = Plasma concentration in Wistar rat at 10 mg/kg, po after 24 hrs; assay type: ADME, organism-based; parameters: dose 10 mg/kg, route oral
[10] = molecular target: Sphingosine 1-phosphate receptor 3 (Homo sapiens, UniProt Q99500); test: Agonist activity at human recombinant S1P3 receptor expressed in CHO cells assessed as membrane-bound 35S-GTPgammaS incubated 30 mins prior to substrate addition measured after 1 hr by topcount scintillation counting analysis; assay type: functional, cell-based
[11] = Lipophilicity, log D of the compound at pH 7.4; assay type: physicochemical; conditions: buffer
[12] = Tmax in Wistar rat mesenteric lymph at 10 mg/kg, po; assay type: ADME, organism-based, Mesenteric lymph node; parameters: dose 10 mg/kg, route oral
Outline: (§2)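 Male Wistar rats given 10 mg/kg orally in 5% DMSO/succinylated gelatin. At selected times, anesthesia with thiobutobarbital 150 mg/kg ip, laparotomy and thoracic lymph duct catheter. Mesenteric lymph collected for at least 10 min, with a plasma sample at mid-collection. Methanol precipitation, then LC-MS-MS with internal standard.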

[13] = Cmax in Wistar rat mesenteric lymph at 10 mg/kg, po; assay type: ADME, organism-based, Mesenteric lymph node; parameters: dose 10 mg/kg, route oral; outline: as §2
[14] = AUC (0 to 6.4 hrs) in Wistar rat mesenteric lymph at 10 mg/kg, po; assay type: ADME, organism-based, Mesenteric lymph node; parameters: time < 6.4 hr, dose 10 mg/kg, route oral; conditions: in vivo
[15] = Tmax in Wistar rat plasma at 10 mg/kg, po; assay type: ADME, organism-based; parameters: dose 10 mg/kg, route oral; outline: as §2
[16] = Cmax in Wistar rat plasma at 10 mg/kg, po; assay type: ADME, organism-based; parameters: dose 10 mg/kg, route oral; outline: as §2
Plasma [17] = test: AUC (0 to 6.4 hrs) in Wistar rat plasma at 10 mg/kg, po; assay type: ADME, organism-based; parameters: time < 6.4 hr, dose 10 mg/kg, route oral; conditions: in vivo
[18] = Drug uptake in Wistar rat mesenteric lymph at 10 mg/kg, po after 1 hr; assay type: ADME, organism-based, Mesenteric lymph node; parameters: dose 10 mg/kg, route oral; conditions: read-out: Drug uptake; outline: as §2
[19] = AUC (0 to 24 hrs) in Wistar rat mesenteric lymph at 10 mg/kg, po; assay type: ADME, organism-based, Mesenteric lymph node; parameters: time < 24 hr, dose 10 mg/kg, route oral; conditions: in vivo
[20] = Cmax in Wistar rat at 10 mg/kg, po; assay type: ADME, organism-based; parameters: dose 10 mg/kg, route oral; conditions: in vivo
Outline: (§3)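 Male Wistar rats (~250 g), 10 mg/kg by gavage as a DMSO solution added to 7.5% succinylated gelatin in water (5% DMSO final). Sublingual blood under light isoflurane predose and at 0.5, 1, 2, 3, 4, 6, 8, 24 h into EDTA. Plasma LC-MS-MS after methanol precipitation. Noncompartmental parameters. Bioavailability referenced to 1 mg/kg iv.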

[21] = Drug uptake in Wistar rat mesenteric lymph at 10 mg/kg, po after 3 hrs; assay type: ADME, organism-based, Mesenteric lymph node; parameters: dose 10 mg/kg, route oral; conditions: read-out: Drug uptake; outline: as §2
[22] = Plasma concentration in Wistar rat at 10 mg/kg, po after 1.7 hrs; assay type: ADME, organism-based; parameters: dose 10 mg/kg, route oral; outline: as §2
[23] = Plasma concentration in Wistar rat at 10 mg/kg, po after 6 days; assay type: ADME, organism-based; parameters: dose 10 mg/kg, route oral
[24] = Half life in Wistar rat at 1 mg/kg, iv; assay type: ADME, organism-based; parameters: dose 1 mg/kg, route intravenous; conditions: in vivo
Outline: (§4)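 Male Wistar rats (~250 g), jugular vein and carotid artery catheters implanted 2 days before dosing under isoflurane with buprenorphine analgesia. 1 mg/kg given as a 5 min jugular infusion in aqueous mixed micellar vehicle (phospholipids, bile acids). Serial EDTA blood sampling up to 24 h. Plasma analysed by LC-MS-MS after methanol precipitation. Noncompartmental analysis.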

Rattus norvegicus [25] = test: Lymphopenic activity in Wistar rat assessed as reduction in blood lymphocyte count at 10 mg/kg, po after 144 hrs; assay type: functional; outline: as §1
[26] = Drug uptake in Wistar rat mesenteric lymph at 10 mg/kg, po after 2.3 hrs; assay type: ADME, organism-based, Mesenteric lymph node; parameters: dose 10 mg/kg, route oral; conditions: read-out: Drug uptake; outline: as §2
[27] = Drug uptake in Wistar rat mesenteric lymph at 10 mg/kg, po after 24.8 hrs; assay type: ADME, organism-based, Mesenteric lymph node; parameters: dose 10 mg/kg, route oral; conditions: read-out: Drug uptake; outline: as §2
[28] = AUC (0 to 24 hrs) in Wistar rat at 10 mg/kg, po; assay type: ADME, organism-based; parameters: time < 24 hr, dose 10 mg/kg, route oral; conditions: plasma
[29] = Plasma concentration in Wistar rat at 10 mg/kg, po after 24.8 hrs; assay type: ADME, organism-based; parameters: dose 10 mg/kg, route oral; outline: as §2
[30] = Oral bioavailability in Wistar rat at 10 mg/kg; assay type: ADME, organism-based; conditions: in vivo; outline: as §3
[31] = Drug uptake in Wistar rat mesenteric lymph at 10 mg/kg, po after 6 hrs; assay type: ADME, organism-based, Mesenteric lymph node; parameters: dose 10 mg/kg, route oral; conditions: read-out: Drug uptake; outline: as §2
[32] = Volume of distribution at steady state in Wistar rat at 1 mg/kg, iv; assay type: ADME, organism-based; parameters: dose 1 mg/kg, route intravenous; conditions: in vivo, read-out: Vdss; outline: as §4
[33] = Tmax in Wistar rat at 10 mg/kg, po; assay type: ADME, organism-based; parameters: dose 10 mg/kg, route oral; conditions: in vivo; outline: as §3
Plasma [34] = test: AUC (0 to 24 hrs) in Wistar rat plasma at 10 mg/kg, po; assay type: ADME, organism-based; parameters: time < 24 hr, dose 10 mg/kg, route oral; conditions: in vivo
[35] = Plasma concentration in Wistar rat at 10 mg/kg, po after 1 hr; assay type: ADME, organism-based; parameters: dose 10 mg/kg, route oral; outline: as §2
Rattus norvegicus [36] = test: Clearance in Wistar rat at 1 mg/kg, iv; assay type: ADME, organism-based; parameters: dose 1 mg/kg, route intravenous; conditions: in vivo; outline: as §4
[37] = Drug uptake in Wistar rat mesenteric lymph at 10 mg/kg, po after 1.7 hrs; assay type: ADME, organism-based, Mesenteric lymph node; parameters: dose 10 mg/kg, route oral; conditions: read-out: Drug uptake; outline: as §2
[38] = Plasma concentration in Wistar rat at 10 mg/kg, po after 3 days; assay type: ADME, organism-based; parameters: dose 10 mg/kg, route oral
[39] = Intrinsic clearance in Wistar rat hepatocytes assessed per 10^6 cells at 1 uM by LC-MS/MS analysis; assay type: ADME, cell-based, Hepatocyte; conditions: read-out: CLH
Outline: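 Male rat hepatocytes from two-step collagenase perfusion (viability ≥85%), plated at 5.0 × 10^5 viable cells/mL on collagen and preincubated ~3 h at 37 °C, 5% CO2. Compound at 1 µM final. Duplicate wells sampled at 0–24 h with methanol/0.3% SDS. LC-MS-MS (MRM). CLint from initial first-order disappearance rates.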

[40] = Plasma concentration in Wistar rat at 10 mg/kg, po after 2.3 hrs; assay type: ADME, organism-based; parameters: dose 10 mg/kg, route oral; outline: as §2
[41] = Intrinsic clearance in Wistar rat liver microsomes at 1 uM by LC-MS/MS analysis; assay type: ADME; conditions: read-out: CLH
Outline: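 Pooled male Wistar rat liver microsomes at 0.5 mg/mL protein. Compound at 1 µM, 37 °C, DMSO ≤0.1%. Started with NADPH-regenerating system (NADP, glucose 6-phosphate, MgCl2, G6PDH, pH 7.4 phosphate). Quenched with ice-cold methanol at times up to 15 min, then LC-MS-MS.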

Sequence of Sphingosine 1-phosphate receptor 1 (P21453 whole entry): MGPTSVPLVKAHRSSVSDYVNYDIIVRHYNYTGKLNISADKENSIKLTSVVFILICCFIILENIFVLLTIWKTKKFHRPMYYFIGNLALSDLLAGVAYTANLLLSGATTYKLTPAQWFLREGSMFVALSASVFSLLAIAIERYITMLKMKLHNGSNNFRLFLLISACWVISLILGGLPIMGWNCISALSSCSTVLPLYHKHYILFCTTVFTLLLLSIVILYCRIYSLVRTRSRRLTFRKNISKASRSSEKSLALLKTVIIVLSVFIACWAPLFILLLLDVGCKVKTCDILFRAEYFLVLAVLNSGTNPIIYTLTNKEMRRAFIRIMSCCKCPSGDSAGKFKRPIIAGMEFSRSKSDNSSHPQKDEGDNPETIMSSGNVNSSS
Sequence of Sphingosine 1-phosphate receptor 3 (Q99500 whole entry): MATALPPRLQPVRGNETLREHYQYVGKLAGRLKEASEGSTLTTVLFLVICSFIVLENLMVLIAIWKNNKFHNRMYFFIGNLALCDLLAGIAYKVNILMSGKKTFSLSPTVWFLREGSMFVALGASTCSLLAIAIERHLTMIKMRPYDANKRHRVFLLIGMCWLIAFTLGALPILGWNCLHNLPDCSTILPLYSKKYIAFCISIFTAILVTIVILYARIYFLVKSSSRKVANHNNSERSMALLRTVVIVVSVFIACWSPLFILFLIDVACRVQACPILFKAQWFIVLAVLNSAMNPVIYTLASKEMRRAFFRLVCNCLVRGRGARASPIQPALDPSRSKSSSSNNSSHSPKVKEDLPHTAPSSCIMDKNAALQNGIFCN

SMILES	EC50 [1]	Activity (Rattus norvegicus [2])	Activity (Rattus norvegicus [3])	concentration at 3 h [4]	concentration at 6 h [7]	Activity (Rattus norvegicus [8])	concentration at 24 h [9]	EC50 [10]	logD [11]	Tmax [12]	Cmax [13]	Tmax [15]	Cmax [16]	Cmax [20]	half-life [24]	AUC(0-t) at 24 h [28]	bioavailability [30]	Vd [32]	Tmax [33]	clearance (Rattus norvegicus [36])	further results
Cc1cc(-c2noc(-c3ccc(CC(C)C)s3)n2)cc(C)c1OCC(O)CNC(=O)CO (racemic)	0.6 nM	14%	-79%	1010 ng/mL	680 ng/mL	-75%	23 ng/mL	247 nM													Activity (Rattus norvegicus [5]): Dose-dependent effect; % change in blood lymphocyte count from predose (Rattus norvegicus [6]): -66%
CCc1cc(-c2noc(-c3sc(CC)c4c3CCC(C)(C)C4)n2)cc(C)c1OC[C@@H](O)CO	2.4 nM							15 nM	5.4	1.4 h	9050 ng/mL	6.4 h	376 ng/mL								AUC [14]: 31300 ng/mL/h; AUC (Plasma [17]): 1880 ng/mL/h
CCc1cc(-c2noc(-c3sc(CC)c4c3CCC(C)(C)C4)n2)cc(C)c1OC[C@@H](O)CNC(=O)CO	4.6 nM	Active		132 ng/mL	911 ng/mL		530 ng/mL	8.9 nM	4.3	3 h	8090 ng/mL	6 h	911 ng/mL	1450 ng/mL	21 h	28100 ng·h/mL	> 33%	3.5 L/kg	6 h	2 mL/min/kg	concentration at 1 h [18]: 5790 ng/mL; AUC [19]: 70500 ng·h/mL; concentration at 3 h [21]: 8090 ng/mL; concentration at 1.7 h [22]: 58.1 ng/mL; concentration at 144 h [23]: 66 ng/mL; Activity (Rattus norvegicus [25]): Active; concentration at 2.3 h [26]: 4600 ng/mL; concentration at 24.8 h [27]: 684 ng/mL; concentration at 24.8 h [29]: 680 ng/mL; concentration at 6 h [31]: 4590 ng/mL; Activity (Rattus norvegicus [6]): Active; AUC (Plasma [34]): 1660 ng·h/mL; concentration at 1 h [35]: 44.4 ng/mL; concentration at 1.7 h [37]: 4340 ng/mL; concentration at 72 h [38]: 236 ng/mL; hepatocyte CLint at 1 µM [39]: 3.1 µL/min/1e6 cells; concentration at 2.3 h [40]: 123 ng/mL
CCc1cc(CCC(=O)c2sc(CC)c3c2CCC(C)(C)C3)cc(C)c1OCC(O)CNC(=O)CO (racemic)	0.6 nM		Active	32 ng/mL	10 ng/mL	Active	< 1.5 ng/mL	141 nM						141 ng/mL	1.7 h	276 ng·h/mL	8%	2.8 L/kg	0.5 h	46 mL/min/kg	microsomal CLint at 1 µM [41]: > 1250 µL/min/mg; hepatocyte CLint at 1 µM [39]: 107 µL/min/1e6 cells
